Source: ChEMBL document CHEMBL3758101, “Synthesis and biological evaluation of fluorinated 1,5-diarylpyrrole-3-alkoxyethyl ether derivatives as selective COX-2 inhibitors endowed with anti-inflammatory activity” (Eur J Med Chem, 2016)
Calls of active or inactive are those of the source. The rule behind the calls is not given here.

Columns and labels:
HaCaT [1] = test: Cytotoxicity against human HaCaT cells at 1 to 50 uM after 24 hrs by LDH release assay; assay type: cell-based
How it was run: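 HaCaT cells were grown in high-glucose DMEM with 10% FBS to 80% confluency. They were exposed 24 h to compound at 1–50 µM (final DMSO ≤0.1%). LDH release was expressed as a percentage of Triton X-100 lysis (100%); mean of three experiments.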

HaCaT [2] = test: Antiproliferative activity against human HaCaT cells after 24 hrs by BrdU incorporation assay; assay type: functional, cell-based
How it was run: (§1)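 HaCaT human keratinocytes were grown in high-glucose DMEM with 10% FBS and 2 mM L-glutamine at 37 °C and 5% CO2 to 80% confluency. Cells were treated 24 h with compound at 1, 10 or 50 µM (final DMSO ≤0.1%). Proliferation was read by BrdU incorporation as % of DMSO control; three experiments.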

HaCaT [3] = test: Antiproliferative activity against human HaCaT cells at 10 uM after 24 hrs by BrdU incorporation assay; assay type: functional, cell-based; how it was run: as §1
HaCaT [4] = test: Antiproliferative activity against human HaCaT cells at 50 uM after 24 hrs by BrdU incorporation assay; assay type: functional, cell-based; how it was run: as §1
HaCaT [5] = test: Antiproliferative activity against human HaCaT cells at 1 uM after 24 hrs by BrdU incorporation assay; assay type: functional, cell-based; how it was run: as §1
[6] = target: T1, Prostaglandin G/H synthase 1 (Mus musculus, UniProt P22437); test: Inhibition of COX-1 in mouse J774 cells assessed as reduction in PGE2 level using arachidonic acid as substrate preincubated for 15 mins followed by incubation with arachidonic acid for 30 mins by radio immunoassay; assay type: cell-based
T1 sequence (P22437 whole entry): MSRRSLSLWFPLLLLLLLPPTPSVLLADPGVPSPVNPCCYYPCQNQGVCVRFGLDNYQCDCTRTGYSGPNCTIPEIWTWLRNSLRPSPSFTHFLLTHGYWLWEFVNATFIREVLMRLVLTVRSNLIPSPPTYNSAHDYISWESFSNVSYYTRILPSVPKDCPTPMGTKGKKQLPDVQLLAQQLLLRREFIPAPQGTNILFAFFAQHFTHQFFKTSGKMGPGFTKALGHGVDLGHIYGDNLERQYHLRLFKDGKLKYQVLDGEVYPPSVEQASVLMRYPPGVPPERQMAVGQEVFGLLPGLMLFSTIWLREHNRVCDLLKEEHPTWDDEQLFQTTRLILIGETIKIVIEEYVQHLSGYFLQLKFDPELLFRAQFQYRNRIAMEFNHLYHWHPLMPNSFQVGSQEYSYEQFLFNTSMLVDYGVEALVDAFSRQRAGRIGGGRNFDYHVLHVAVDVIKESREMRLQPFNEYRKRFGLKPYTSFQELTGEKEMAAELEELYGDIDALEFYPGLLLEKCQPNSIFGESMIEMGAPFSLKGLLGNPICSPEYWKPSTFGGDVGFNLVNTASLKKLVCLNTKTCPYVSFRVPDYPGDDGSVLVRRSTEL
How it was run: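 Murine J774 macrophages (2.5 × 10^5 cells/mL) were adhered 2 h at 37 °C and given fresh medium. Cells were pretreated with compound at 100 µM for 15 min, then incubated 30 min at 37 °C with 15 µM arachidonic acid. Supernatant PGE2 was measured by RIA as % inhibition versus control; triplicate wells, three experiments, IC50 from a sigmoidal variable-slope fit.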

[7] = target: T2, Prostaglandin G/H synthase 2 (Mus musculus, UniProt Q05769); test: Inhibition of COX-2 in mouse J774 cells assessed as reduction in LPS-induced PGE2 level incubated for 24 hrs by radio immunoassay; assay type: cell-based
T2 sequence (Q05769 whole entry): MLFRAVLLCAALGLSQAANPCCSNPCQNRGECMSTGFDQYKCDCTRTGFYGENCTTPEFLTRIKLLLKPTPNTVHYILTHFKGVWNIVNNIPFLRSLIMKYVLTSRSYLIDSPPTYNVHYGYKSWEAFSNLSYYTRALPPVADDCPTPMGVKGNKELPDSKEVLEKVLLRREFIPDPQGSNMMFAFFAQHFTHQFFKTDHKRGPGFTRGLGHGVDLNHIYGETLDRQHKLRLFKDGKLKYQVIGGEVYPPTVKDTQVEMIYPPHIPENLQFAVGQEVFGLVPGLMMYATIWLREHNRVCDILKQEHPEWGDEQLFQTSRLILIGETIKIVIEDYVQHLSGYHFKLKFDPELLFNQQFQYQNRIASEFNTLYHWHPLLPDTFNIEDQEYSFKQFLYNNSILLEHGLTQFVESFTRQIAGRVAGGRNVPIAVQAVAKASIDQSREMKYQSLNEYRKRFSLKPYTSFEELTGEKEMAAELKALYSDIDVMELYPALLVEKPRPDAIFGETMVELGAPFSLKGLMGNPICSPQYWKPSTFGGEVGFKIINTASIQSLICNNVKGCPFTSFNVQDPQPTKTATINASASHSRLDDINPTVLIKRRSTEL
How it was run: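 Murine J774 macrophages were stimulated for 24 h with E. coli LPS (10 µg/mL) to induce COX-2, with or without compound (0.001–10 µM). Supernatant PGE2 was measured by RIA as % inhibition of production versus control; triplicate wells, mean of three experiments, IC50 from a sigmoidal variable-slope fit.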

Mus musculus = species: Mus musculus; test: Selectivity ratio of IC50 for mouse COX-1 to IC50 for mouse COX-2
How it was run: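 In J774 cells, the ratio was taken as COX-1 IC50 over COX-2 IC50. COX-1 activity: 15 min compound pretreatment, then 30 min with 15 µM arachidonic acid. COX-2 activity: 24 h LPS (10 µg/mL) induction with compound. PGE2 was measured by RIA in both; IC50 values came from sigmoidal fits of three experiments.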

IC50 [6] [nM] | IC50 [7] [nM] | Ratio IC50 (Mus musculus) | SMILES | Activity (HaCaT [1]) | Activity (HaCaT [2]) | Activity (HaCaT [3]) | Activity (HaCaT [4]) | Activity (HaCaT [5])
> 100000 | 18 | > 5560 | CCCOCCc1cc(-c2ccc(S(C)(=O)=O)cc2)n(-c2ccc(F)c(F)c2)c1C | Non-toxic | Dose-dependent effect | Active | Active | inactive
> 100000 | 140 | > 714 | Cc1c(CCOCCF)cc(-c2ccc(S(C)(=O)=O)cc2)n1-c1cccc(F)c1 | Non-toxic | Dose-dependent effect | Active | Active | inactive
> 100000 | 19 | > 5260 | Cc1c(CCOCCCF)cc(-c2ccc(S(C)(=O)=O)cc2)n1-c1ccc(F)c(F)c1 | Non-toxic | Dose-dependent effect | Active | Active | inactive
> 100000 | 135 | > 2860 | Cc1c(CCOCCCF)cc(-c2ccc(S(C)(=O)=O)cc2)n1-c1cccc(F)c1 | Non-toxic | inactive | inactive | inactive | inactive
> 100000 | 29 | > 3450 | Cc1c(CCOCCF)cc(-c2ccc(S(C)(=O)=O)cc2)n1-c1ccc(F)c(F)c1 | Non-toxic | Dose-dependent effect | Active | Active | inactive
> 100000 | 13 | > 7690 | Cc1c(CCOCCF)cc(-c2ccc(S(C)(=O)=O)cc2)n1-c1ccc(F)cc1 | Non-toxic | Dose-dependent effect | Active | Active | inactive
> 100000 | 13 | > 7690 | CCCOCCc1cc(-c2ccc(S(C)(=O)=O)cc2)n(-c2cccc(F)c2)c1C | Non-toxic | inactive | inactive | inactive | inactive
